Measurements: ChEMBL document CHEMBL1136003, “2-Amino-3-aroyl-4,5-alkylthiophenes: agonist allosteric enhancers at human A(1) adenosine receptors” (J Med Chem, 2002)

How the values were obtained:
[1] = target: T1, Adenosine receptor A1 (Homo sapiens) (UniProt P30542); experiment: Allosteric enhancer activity score measured by its ability to stabilize the agonist-receptor-G protein ternary complex at a concentration of 100 uM; format: functional
T1 sequence (whole entry): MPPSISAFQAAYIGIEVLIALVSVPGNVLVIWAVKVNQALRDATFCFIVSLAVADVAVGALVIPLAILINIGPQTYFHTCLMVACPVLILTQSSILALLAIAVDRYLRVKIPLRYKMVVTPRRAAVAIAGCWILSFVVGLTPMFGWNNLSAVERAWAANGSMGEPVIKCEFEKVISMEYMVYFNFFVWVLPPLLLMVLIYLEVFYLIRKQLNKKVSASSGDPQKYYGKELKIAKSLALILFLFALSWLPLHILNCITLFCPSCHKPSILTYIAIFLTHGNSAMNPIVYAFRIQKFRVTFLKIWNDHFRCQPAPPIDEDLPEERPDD
Method in brief: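 Candidate enhancer added (100 µM) for 5 min, then dissociation started with 8-cyclopentyltheophylline plus GTPγS. Residual bound agonist after 10 min counted by filtration. Score = 100 × (B − Bo)/(Beq − Bo).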

[2] = target: T1, Adenosine receptor A1 (Homo sapiens); experiment: Inhibition of [3H]CPX binding to membrane of CHO-K cells stably expressing human adenosine A1 receptors.; format: cell membranes; set-up: concentration or dose not given beside the values; conditions: concentration not given here
Method in brief: (§1)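 Triplicate assays with membranes (15 µg protein) from CHO-K cells expressing human A1AR. Buffer was 10 mM HEPES pH 7.4 with 1 mM EDTA, adenosine deaminase 1 u/mL, [3H]CPX (4 nM in membrane aliquot), and enhancer added as 200 µM in 10% DMSO. Footnote gives enhancer at 100 µM. NECA defined nonspecific binding. Incubated 3 h at room temperature, then filtered and counted.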

[3] = target: T1, Adenosine receptor A1 (Homo sapiens); experiment: Inhibition of [3H]CPX binding to CHO-K cell membrane expressing human Adenosine A1 receptor; format: cell membranes; set-up: concentration or dose not given beside the values; conditions: concentration not given here; method in brief: as §1

Cc1sc(N)c(C(=O)c2cccc(Br)c2)c1C
AE Score [1]: 16%

Cc1sc(C(=O)O)c(C(=O)c2ccccc2)c1C
AE Score [1]: 0%

N#Cc1ccc(C(=O)c2c(N)sc3c2CCCC3)cc1
AE Score [1]: 19% | inhibition [2]: 21%

Nc1sc2c(c1C(=O)c1ccc3ccccc3c1)CCC2
AE Score [1]: 31% | inhibition [2]: 21%

Nc1sc2c(c1C(=O)c1ccccc1)CCCC2
AE Score [1]: 19% | inhibition [2]: 42%

Nc1sc2c(c1C(=O)c1ccc(Br)cc1)CCC2
AE Score [1]: 62% | inhibition [3]: 20%

Nc1sc2c(c1C(=O)c1ccc(Cl)cc1)CCC2
AE Score [1]: 70%

Nc1sc2c(c1C(=O)c1ccc(Br)cc1)CCCCC2
AE Score [1]: 86% | inhibition [2]: 7%

Nc1sc2c(c1C(=O)c1cccc(Cl)c1)CCCC2
AE Score [1]: 70% | inhibition [3]: 78%

Cc1sc(N)c(C(=O)c2cccc(C(F)(F)F)c2)c1C
AE Score [1]: 19% | inhibition [3]: 42%

CCOC(=O)c1c(N)sc2c1CCC2
AE Score [1]: 0.4% | inhibition [3]: 58%

Nc1sc2c(c1C(=O)c1ccccc1)CCCCC2
AE Score [1]: 13% | inhibition [2]: 68%

Nc1sccc1C(=O)c1ccc(Br)cc1
AE Score [1]: 0.8%

Nc1sccc1C(=O)c1ccc(F)cc1
AE Score [1]: 0%

Nc1sc2c(c1C(=O)c1cccc(Cl)c1)CCCCC2
AE Score [1]: 65% | inhibition [2]: 10%

Nc1sc2c(c1C(=O)c1ccc3ccccc3c1)CCCC2
AE Score [1]: 86%

COc1ccc(C(=O)c2c(N)sc3c2CCCCC3)cc1
AE Score [1]: 85%

Nc1sc2c(c1C(=O)c1cccc(F)c1)CCCC2
AE Score [1]: 22% | inhibition [3]: 35%

Nc1sc2c(c1C(=O)c1ccc(F)cc1)CCCC2
AE Score [1]: 17% | inhibition [2]: 56%

Nc1sc2c(c1C(=O)c1ccc(C3CCCCC3)cc1)CCCCC2
AE Score [1]: 77%

Cc1ccc(C(=O)c2c(N)sc3c2CCCC3)cc1
AE Score [1]: 19% | inhibition [2]: 36%

Cc1sc(N)c(C(=O)c2ccc(-c3ccccc3)cc2)c1C
AE Score [1]: 12%

Nc1sc2c(c1C(=O)c1ccc(I)cc1)CCCC2
AE Score [1]: 86% | inhibition [2]: 62%

CCOC(=O)c1c(N)sc2c1CCCCC2
AE Score [1]: 0.3% | inhibition [2]: 38%

Cc1sc(C(=O)O)c(C(=O)c2cccc(C(F)(F)F)c2)c1C
AE Score [1]: 0%

Nc1sc2c(c1C(=O)c1ccc(F)cc1)CCCCC2
AE Score [1]: 22%

Nc1sccc1C(=O)c1cccc(Cl)c1
AE Score [1]: 0%

Cc1cccc(C(=O)c2c(N)sc(C)c2C)c1
AE Score [1]: 18%

Cc1sc(N)c(C(=O)c2cccc(F)c2)c1C
AE Score [1]: 0%

Nc1sccc1C(=O)c1cccc(Br)c1
AE Score [1]: 0.2%

Nc1sccc1C(=O)c1ccc2ccccc2c1
AE Score [1]: 3.2%

Nc1sc2c(c1C(=O)c1cccc(Br)c1)CCCCC2
AE Score [1]: 78% | inhibition [2]: 7%

Nc1sc2c(c1C(=O)c1ccc(-c3ccccc3)cc1)CCCCC2
AE Score [1]: 88%

Nc1sccc1C(=O)c1ccc(Cl)cc1
AE Score [1]: 0%

CCOC(=O)c1c(N)sc2c1CCCC2
AE Score [1]: 3.5% | inhibition [2]: 53%

Nc1sc2c(c1C(=O)c1cccc3ccccc13)CCCCC2
AE Score [1]: 81%

Nc1sc2c(c1C(=O)c1ccc(C3CCCCC3)cc1)CCCC2
AE Score [1]: 99% | inhibition [2]: 47%

Nc1sc2c(c1C(=O)c1cccc(Cl)c1)CCC2
AE Score [1]: 13% | inhibition [3]: 56%

Cc1sc(N)c(C(=O)c2cccc(Cl)c2)c1C
AE Score [1]: 14%

Nc1sc2c(c1C(=O)c1ccc(I)cc1)CCCCC2
AE Score [1]: 96% | inhibition [2]: 9%

Nc1sc2c(c1C(=O)c1cccc(Br)c1)CCC2
AE Score [1]: 68% | inhibition [3]: 36%

Nc1sc2c(c1C(=O)c1ccc(Cl)cc1)CCCC2
AE Score [1]: 68% | inhibition [2]: 69%

Nc1sc2c(c1C(=O)c1ccc(-c3ccccc3)cc1)CCC2
AE Score [1]: 38%

Nc1sc2c(c1C(=O)c1ccccc1)CCC2
AE Score [1]: 20% | inhibition [3]: 56%

COc1cccc(C(=O)c2c(N)sc3c2CCCCC3)c1
AE Score [1]: 99% | inhibition [2]: 13%

Nc1sccc1C(=O)c1ccccc1
AE Score [1]: 0.2% | inhibition [3]: 15%

Cc1cc(C)c(C(=O)c2c(N)sc(C)c2C)c(C)c1
AE Score [1]: 0%

Nc1sc2c(c1C(=O)c1ccc(-c3ccccc3)cc1)CCCC2
AE Score [1]: 33%

Nc1sc2c(c1C(=O)c1cccc(F)c1)CCC2
AE Score [1]: 16%

Cc1sc(C(=O)O)c(C(=O)c2ccc(-c3ccccc3)cc2)c1C
AE Score [1]: 0%

Cc1sc(N)c(C(=O)c2ccccc2)c1C
AE Score [1]: 9%

Nc1sc2c(c1C(=O)c1ccc3ccccc3c1)CCCCC2
AE Score [1]: 75%

Nc1sc2c(c1C(=O)c1ccc(F)cc1)CCC2
AE Score [1]: 22% | inhibition [3]: 40%

Nc1sc2c(c1C(=O)c1cccc(I)c1)CCCCC2
AE Score [1]: 86%

Nc1sc2c(c1C(=O)c1ccc(Br)cc1)CCCC2
AE Score [1]: 83% | inhibition [2]: 61%

Nc1sccc1C(=O)c1cccc(F)c1
AE Score [1]: 0%

Nc1sc2c(c1C(=O)c1ccc(Cl)cc1)CCCCC2
AE Score [1]: 65%

Nc1sccc1C(=O)c1ccc(Cl)c(Cl)c1
AE Score [1]: 1.7%

Nc1sc2c(c1C(=O)c1cccc(Br)c1)CCCC2
AE Score [1]: 49% | inhibition [3]: 49%
